The values below come from ChEMBL document CHEMBL4765368, “Structure guided design and synthesis of furyl thiazolidinedione derivatives as inhibitors of GLUT 1 and GLUT 4, and evaluation of their anti-leukemic potential” (Eur J Med Chem, 2020).

As a reminder, the CC50 is the concentration that lowers cell viability or growth by half.

The subject of assay [1] is MDA-MB-231. Nature of the assay: Cytotoxicity against human MDA-MB-231 cells assessed as reduction in cell viability measured after 48 hrs by Hoechst 33342/propidium iodide staining based imaging analysis. The class given is functional. The essentials:
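Cells were seeded at 10,000 per well (HS-27 at 3,000) in 10% FBS RPMI (leukemic lines) or DMEM (MDA-MB-231, HS-27). Compound in DMSO (1% v/v final) at 0.5–100 µM for 48 h. Hoechst 33342 and PI were added 2 h before automated imaging; dead cells were co-stained. Quadruplicates. CC50 was taken by linear interpolation between the two concentrations nearest 50% death.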

Assay [2] deals with CCRF-CEM. Nature of the assay: Induction of apoptosis in human CCRF-CEM cells assessed as necrotic cells at CC50 measured after 24 hrs by AnnexinV-FITC/propidium iodide staining based flow cytometry analysis relative to control. Type of assay: functional. The essentials:
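CCRF-CEM cells in RPMI with 10% FBS were seeded in 24-well plates, incubated overnight, given fresh medium, then treated for 24 h. Cells were PBS-washed, spun at 500 g for 5 min at 4 °C, and resuspended in ice-cold binding buffer. They were stained with annexin V-FITC and PI for 15 min on ice in the dark, then read by flow cytometry. Untreated cells were the negative control; triplicates.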
For orientation: A flow cytometer gives signals particle by particle.

In assay [3] the test system is CCRF-CEM. Nature of the assay: Cell cycle arrest in human CCRF-CEM cells assessed as increase in accumulation at sub-G0/G1 phase measured after 72 hrs by NIM-DAPI staining based flow cytometry. Type of assay: functional. The essentials:
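An asynchronous CEM culture was seeded at 100,000 cells/well in 1 mL complete RPMI and exposed to 10, 25 or 50 μM for 72 h. Controls were untreated cells, DMSO and hydrogen peroxide. Cells were pelleted at 262 g, resuspended, and stained with NIM-DAPI, which permeabilizes and stains DNA in one step. About 100,000 events per sample were read by flow cytometry. Triplicates.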

Assay [4] concerns the target T1, Solute carrier family 2, facilitated glucose transporter member 1 (Homo sapiens) (UniProt P11166).
T1 sequence (whole entry): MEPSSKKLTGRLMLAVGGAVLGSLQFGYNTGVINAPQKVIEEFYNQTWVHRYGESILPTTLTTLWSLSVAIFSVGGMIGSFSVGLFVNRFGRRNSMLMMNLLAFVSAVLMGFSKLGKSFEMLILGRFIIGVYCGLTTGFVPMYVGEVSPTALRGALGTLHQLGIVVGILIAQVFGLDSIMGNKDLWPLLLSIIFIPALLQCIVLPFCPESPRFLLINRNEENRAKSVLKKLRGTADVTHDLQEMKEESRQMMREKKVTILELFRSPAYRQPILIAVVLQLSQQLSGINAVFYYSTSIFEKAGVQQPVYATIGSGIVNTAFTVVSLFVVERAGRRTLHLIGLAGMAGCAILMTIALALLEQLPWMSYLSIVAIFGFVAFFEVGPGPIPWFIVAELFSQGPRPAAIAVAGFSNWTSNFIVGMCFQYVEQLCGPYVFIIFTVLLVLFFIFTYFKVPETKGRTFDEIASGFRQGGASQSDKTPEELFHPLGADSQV
Nature of the assay: Inhibition of transport activity of human GLUT1 expressed in hexose transporter deficient VW4000fgy1 yeast cells assessed as reduction in transporter-mediated [14C]-hexose uptake into cells by measuring relative activity at 100 uM measured after 10 mins by scintillation counting method relative to control. Type of assay: cell-based. Details: scale not given: the % may be the effect or the level left. In short, it runs like this:
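The hxt0 yeast strain expressing one human GLUT was grown at 30 °C and resuspended in PBS pH 7.4 at OD600 ~10. Uptake was started with 14C-glucose at 5 mM final (GLUT1, GLUT4) or 14C-fructose at 10 mM final (GLUT5). It was quenched after 10 min with ice-cold 0.1 M KPi/0.1 M LiCl pH 5.5, filtered and counted by scintillation. Compound at 100 μM with 1% DMSO; DMSO control and phloretin 200 μM (GLUT1/4) or MSNBA 100 μM (GLUT5) as references. Triplicates.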

Turning to `O=C(CN1C(=O)S/C(=C/c2ccco2)C1=O)Nc1nc2ccccc2s1`, in assay [1], the CC50 turned out to be 45.1 µM. In addition, the Activity was 16.6% in assay [2] and “Dose-dependent effect” in assay [3].
In the case of `O=C(CN1C(=O)S/C(=C/c2ccco2)C1=O)Nc1ccc(Cl)c(Cl)c1`, in assay [4], the Activity worked out at 30%.
